# Publication PMC9773939 (ACS Omega, 2022)
# Where two headings read alike, the source gives them in different places.
# Key:
# [1] = system: promastigotes of L. braziliensis; experiment: In vitro growth inhibition of L. braziliensis promastigotes; assay type: cell-based, Leishmania (V) braziliensis (MHOM/BR/75/M2903); conditions: for IC50: read-out: promastigote, IC50 L. braziliensis; for inhibition at 25 µM: read-out: promastigote, PGI (percentage growth inhibition) L. braziliensis
# [2] = system: promastigotes of L. infantum; experiment: In vitro growth inhibition of L. infantum promastigotes; assay type: cell-based, Leishmania infantum (MHOM MA67I7MAP263); conditions: for IC50: read-out: promastigote, IC50 L. infantum
# Method in brief: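 L. infantum MHOM MA67I7MAP263 promastigotes at 2 × 10^6 parasites/mL were exposed to 0.5–25 μM test compound for 72 h at 25 °C. Dilutions came from a 3000 μM DMSO stock, with final DMSO ≤1%. MTT (0.4 mg/mL) was added for 4 h at 37 °C, formazan was dissolved in DMSO and read at 570 nm. Inhibition was calculated against untreated controls. At least three experiments, mean ± SD.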
# [3] = system: epimastigotes of T. cruzi; experiment: In vitro anti-T. cruzi evaluation on epimastigotes; assay type: cell-based, T. cruzi (CL Brener clone); conditions: for S.I.T.cruzi (selectivity index), column epimastigote, IC50 (μM) T. cruzi (S.I.T.cruzi): CC50 (J774.1A) / IC50 of epimastigotes (T. cruzi); for IC50 / inhibition at 25 µM: Trypanosoma cruzi; for IC50: 120 h, read-out: epimastigote, IC50 T. cruzi; for inhibition at 25 µM: read-out: epimastigote, PGI (percentage growth inhibition) T. cruzi, determined at 25 μM
# Method in brief: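 Turbidity (A595) was read at day 0 and day 5. PGI was calculated relative to untreated controls, with single-point PGI at 25 μM. IC50 is the concentration […]. At least three experiments.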
# peritoneal macrophages = experiment: Cytotoxicity on primary peritoneal macrophages; assay type: cell-based, mouse; conditions: read-out: peritoneal macrophage, CC50; 48 h, MTT
# Method in brief: (§1)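 Peritoneal or J774.1A macrophages were grown in DMEM with 10% heat-inactivated FBS, L-glutamine and penicillin/streptomycin. Cells were seeded at 5 × 10^4 cells/well for 24 h at 37 °C, 5% CO2, then given test compound at 10–100 μM (from 25,000 μM DMSO stock) for 48 h. MTT (0.4 mg/mL, 4 h, 37 °C) was dissolved in DMSO and read at 570 nm. Cytotoxicity was expressed relative to negative controls. At least three experiments.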
# J774.1A macrophages = experiment: Cytotoxicity on J774.1A macrophages; assay type: cell-based; conditions: read-out: J774.1A macrophage, CC50; 48 h, MTT
# Method in brief: as §1
# [4] = system: amastigotes of L. braziliensis; experiment: Ex vivo antiamastigote activity of L. braziliensis; assay type: cell-based, L. braziliensis (MHOM/BZ/82/M2903); conditions: for S.I.Leishmania (selectivity index): CC50 (peritoneal macrophage) / IC50 (amastigotes of L. braziliensis); for IC50: Leishmania braziliensis, 48 h, read-out: amastigote, IC50 L. braziliensis
# Method in brief: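 L. braziliensis MHOM/BZ/82/M2903 amastigotes were taken from footpad lesions of infected BALB/c mice. Macrophages were removed by brief centrifugation (3000 rpm, 2–3 min). Amastigotes were kept at 37 °C, pH 5.5, in supplemented M199 with 10% FCS. At 2 × 10^6/mL they were exposed to 1.0–50.0 μM test compound (controls 1% DMSO). At 48 h parasites were counted in a Neubauer chamber against untreated controls. S.I. = peritoneal macrophage CC50 / amastigote IC50.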
# [5] = system: epimastigotes of T. cruzi; experiment: Antifolate activity: IC50 on T. cruzi epimastigotes with and without folic acid; assay type: cell-based; conditions: presence vs absence of D,L-folic acid
# Method in brief: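 T. cruzi epimastigotes were treated with test compound with or without D,L-folic acid, following the epimastigote turbidimetric viability protocol (120 h, 25 °C, A595). IC50 was determined in each condition and compared.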
# [6] = system: L. infantum promastigotes; experiment: Nitrite concentration by Griess test, L. infantum promastigote culture; assay type: cell-based; conditions: 5 days, 25, 50 and 100 μM
# Method in brief: (§2)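 L. infantum promastigote or T. cruzi epimastigote cultures (5 × 10^6 parasites/well) were incubated 5 days with test compound at 25, 50 and 100 μM, with untreated wells as controls. Supernatants were mixed with 1% sulfanilamide in 50% acetic acid, then after 15 min with 1% N-naphthylethylenediamine in 50% acetic acid, and read at 540 nm. Nitrite (μM) was taken from a sodium nitrite standard curve (detection limit 1.56 μM). Run in triplicate.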
# T. cruzi epimastigotes = experiment: Nitrite concentration by Griess test, T. cruzi epimastigote culture; assay type: cell-based; conditions: 5 days, 25, 50 and 100 μM
# Method in brief: as §2
# [7] = Cytotoxicity on primary peritoneal macrophages; assay type: cell-based, mouse; conditions: mouse, primary peritoneal macrophages, peritoneal macrophage, CC50, 48 h, MTT
# Method in brief: as §1
# [8] = Cytotoxicity on J774.1A macrophages; assay type: cell-based; conditions: mouse, J774.1A macrophages, J774.1A macrophage, CC50, 48 h, MTT
# Method in brief: as §1
# [9] = system: promastigotes of L. infantum; assay type: cell-based; conditions: presence vs absence of D,L-folic acid
# Method in brief: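 L. infantum promastigotes were treated with test compound with or without D,L-folic acid, following the promastigote MTT viability protocol (72 h, 25 °C, formazan read at 570 nm). IC50 was determined in each condition and compared.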
# [10] = Solubility, qualitative remarks; assay type: physicochemical; conditions: qualitative remark
# [11] = system: Salmonella typhimurium TA 98 strain; experiment: Mutagenicity Ames test; assay type: cell-based
# [12] = system: promastigotes of L. infantum; experiment: Effect of metal cations on IC50 on L. infantum promastigotes; assay type: cell-based; conditions: Leishmania parasites, metal cation at 1 μM
# Method in brief: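 L. infantum promastigotes were treated with test compound alone or with a metal cation (Fe3+, Cu2+ or Zn2+) at 1 μM, following the promastigote MTT viability protocol. IC50 was determined with and without the cation and compared.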
# [13] = Oxidative decomposition followed by NMR; assay type: physicochemical; conditions: 2 weeks of incubation with H2O2
IC50 [4],Compound,IC50 ([1]; Leishmania braziliensis),"IC50 ([2]; Leishmania infantum, 72 h)","S.I.T.cruzi (selectivity index), column epimastigote, IC50 (μM) T. cruzi (S.I.T.cruzi) [3]",IC50 [3],CC50 (peritoneal macrophages),S.I.Leishmania (selectivity index) [4],further results
12.7 ± 0.78 µM,"NNc1nc(-c2ccc(Br)cc2)nc2ccccc12 [3d, (Z)-1-(2-(4-bromophenyl)quinazolin-4(3H)-ylidene)hydrazine]",6.2 ± 0.38 µM,2.13 ± 0.12 µM,5.5,14.3 ± 0.87 µM,78 ± 3.89 µM,6.2,CC50 (J774.1A macrophages): 78.6 ± 3.99 µM; change of IC50 on addition of folic acid (FA) [5]: Increasing IC50 values by about twofold
–,"O=c1[nH]c(-c2ccc(Cl)cc2)nc2ccccc12 [2-(4-chlorophenyl)quinazolin-4(3H)-one, reference compound]",–,–,–,–,–,–,nitrite ion production (Griess test) [6]: No production was detected; nitrite ion production (Griess test) (T. cruzi epimastigotes): No production was detected
–,"CNC[C@H](O)[C@@H](O)[C@H](O)[C@H](O)CO.[O]=[Sb](=[O])[OH] [glucantime, reference compound]",–,–,–,–,138 ± 10.1 µM,11.3,IC50 ([1]; promastigotes): 32 ± 1.78 µM
8.26 ± 0.45 µM,"NNc1nc(-c2ccccc2)nc2ccccc12 [3a, (Z)-1-(2-phenylquinazolin-4(3H)-ylidene)hydrazine]",4.53 ± 0.23 µM,12.7 ± 0.74 µM,<3.6,> 25 µM,61 ± 2.34 µM,7.4,CC50 (J774.1A macrophages): 90.2 ± 4.32 µM
21.2 ± 1.13 µM,"CCCCCCCCCCCCCCCCOP(=O)([O-])OCC[N+](C)(C)C [miltefosine, reference compound]",8.78 ± 0.41 µM,10.6 ± 0.46 µM,–,–,–,3.2,CC50 at 48 h [7]: 67.8 ± 3.11 µM; CC50 at 48 h [8]: 72.3 ± 3.45 µM; change of IC50 on addition of folic acid (FA) [9]: not affected
–,N/N=c1\[nH]c(-c2ccco2)nc2ccccc12 [3k],> 25 µM,14 ± 0.91 µM,–,> 25 µM,–,–,inhibition at 25 µM ([1]; Leishmania braziliensis): 46.6%; inhibition at 25 µM [3]: 8.56%
–,"COc1ccccc1-c1nc2ccccc2/c(=N/N)[nH]1 [3i, (Z)-1-(2-(2-Methoxyphenyl)quinazolin-4(3H)-ylidene)hydrazine]",> 25 µM,> 25 µM,–,> 25 µM,–,–,"inhibition at 25 µM ([1]; Leishmania braziliensis): 49.2%; promastigote, IC50 L. braziliensis ([1]; promastigotes): did not show activity; inhibition at 25 µM ([2]; Leishmania infantum, read-out: promastigote, PGI (percentage growth inhibition) L. infantum): 28.3%; promastigote, IC50 L. infantum ([2]; promastigotes, 72 h, MTT): did not show activity; inhibition at 25 µM [3]: 11.9%; solubility [10]: poor solubilities"
8.96 ± 0.53 µM,"NNc1nc(-c2ccc(Cl)cc2)nc2ccccc12 [3c, (Z)-1-(2-(4-chlorophenyl)quinazolin-4(3H)-ylidene)hydrazine]",5.12 ± 0.32 µM,1.56 ± 0.09 µM,9.1,11.5 ± 0.49 µM,–,–,CC50 at 48 h [7]: 89.9 ± 3.77 µM; CC50 at 48 h [8]: 105 ± 5.66 µM; revertants number ([11]; dose 27.9 μg/plate): 8.0 ± 2.0; revertants number ([11]; dose 37.2 μg/plate): 4.5 ± 2.0; revertants number ([11]; dose 55.8 μg/plate): 5.0 ± 0.5; revertants number ([11]; dose 111.7 μg/plate): 8.0 ± 1.0; revertants number ([11]; dose 335.0 μg/plate): 9.5 ± 0.5; change of IC50 on addition of folic acid (FA) [5]: Increasing IC50 values by about twofold; change of IC50 on addition of folic acid (FA) [9]: modest increase in IC50; change of IC50 in the presence of Cu2+ [12]: increase in IC50 values; nitrite ion production (Griess test) [6]: appreciable amount of nitrite ion in sub-micromolar ranges; nitrite ion production (Griess test) (T. cruzi epimastigotes): appreciable amount of nitrite ion in sub-micromolar ranges; decomposition under oxidative conditions [13]: decomposed in at least three additional products; solubility in culture [10]: appreciable solubility
